Measurements reported in ChEMBL document CHEMBL1142010, “Synthesis and in vitro antitrypanosomal activity of novel Nifurtimox analogues” (2005).

What was measured:
Assay type in all cases: functional
Trypanosoma cruzi [1] = test: Percent of growth inhibition of Trypanosoma cruzi (Y strain) epimastigote forms at compound concentration of 1 mg/mL after incubation for 24 hr
Summary of the method: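 Y-strain epimastigotes were grown at 28 °C in LIT medium with 10% heat-inactivated (56°, 30 min) fetal calf serum. Log-phase parasites, started at 2 × 10⁶/mL, were exposed to compound in DMSO (1% final). Growth and viability were read every 24 h by inverted microscopy, absorbance at 580 nm and Neubauer counts, in triplicate. Growth inhibition % is the mean of three experiments.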

Trypanosoma cruzi [2] = test: Percent of growth inhibition of Trypanosoma cruzi (Y strain) epimastigote forms at compound concentration of 1 mg/mL after incubation for 48 hr; design: inhibition: dose or concentration left out as unconfirmed
Trypanosoma cruzi [3] = test: Percent of growth inhibition of Trypanosoma cruzi (Y strain) epimastigote forms at compound concentration of 1 mg/mL after incubation for 72 hr; design: inhibition: dose or concentration left out as unconfirmed
Trypanosoma cruzi [4] = test: Percent of growth inhibition of Trypanosoma cruzi (Y strain) epimastigote forms at compound concentration of 10 mg/mL after incubation for 24 hr; design: inhibition: dose or concentration left out as unconfirmed
Trypanosoma cruzi [5] = test: Percent of growth inhibition of Trypanosoma cruzi (Y strain) epimastigote forms at compound concentration of 10 mg/mL after incubation for 48 hr; design: inhibition: dose or concentration left out as unconfirmed
Trypanosoma cruzi [6] = test: Percent of growth inhibition of Trypanosoma cruzi (Y strain) epimastigote forms at compound concentration of 10 mg/mL after incubation for 72 hr; design: inhibition: dose or concentration left out as unconfirmed
Trypanosoma cruzi [7] = test: Percent of growth inhibition of Trypanosoma cruzi (Y strain) epimastigote forms at compound concentration of 10 mg/mL after incubation for 98 hr; design: inhibition: dose or concentration left out as unconfirmed
Trypanosoma cruzi [8] = test: Percent of growth inhibition of Trypanosoma cruzi (Y strain) epimastigote forms at compound concentration of 100 mg/mL after incubation for 24 hr; design: inhibition: dose or concentration left out as unconfirmed

O=C(/C=C/c1cccs1)NCc1ccccc1
inhibition at 1000 µg/mL (Trypanosoma cruzi [1]): 17.4%
inhibition (Trypanosoma cruzi [2]): 15%
inhibition (Trypanosoma cruzi [3]): 10.7%
inhibition (Trypanosoma cruzi [4]): 17.4%
inhibition (Trypanosoma cruzi [5]): 22.5%
inhibition (Trypanosoma cruzi [6]): 19.6%
inhibition (Trypanosoma cruzi [7]): 13.2%
inhibition (Trypanosoma cruzi [8]): 39.1%

O=C(/C=C/c1ccc([N+](=O)[O-])o1)Nc1nc2c(Cl)cccc2s1
inhibition at 1000 µg/mL (Trypanosoma cruzi [1]): 26.1%
inhibition (Trypanosoma cruzi [2]): 22.5%
inhibition (Trypanosoma cruzi [3]): 23.2%
inhibition (Trypanosoma cruzi [4]): 21.7%
inhibition (Trypanosoma cruzi [5]): 42.5%
inhibition (Trypanosoma cruzi [6]): 50%
inhibition (Trypanosoma cruzi [7]): 50%
inhibition (Trypanosoma cruzi [8]): 100%

O=C(/C=C/c1ccc([N+](=O)[O-])o1)NCc1ccccc1
inhibition at 1000 µg/mL (Trypanosoma cruzi [1]): 47.8%
inhibition (Trypanosoma cruzi [2]): 65%
inhibition (Trypanosoma cruzi [3]): 71.4%
inhibition (Trypanosoma cruzi [4]): 100%
inhibition (Trypanosoma cruzi [5]): 100%
inhibition (Trypanosoma cruzi [6]): 100%
inhibition (Trypanosoma cruzi [7]): 100%
inhibition (Trypanosoma cruzi [8]): 100%

CC(C)CNC(=O)/C=C/c1ccc([N+](=O)[O-])o1
inhibition at 1000 µg/mL (Trypanosoma cruzi [1]): 47.8%
inhibition (Trypanosoma cruzi [2]): 65%
inhibition (Trypanosoma cruzi [3]): 69.6%
inhibition (Trypanosoma cruzi [4]): 100%
inhibition (Trypanosoma cruzi [5]): 100%
inhibition (Trypanosoma cruzi [6]): 100%
inhibition (Trypanosoma cruzi [7]): 100%
inhibition (Trypanosoma cruzi [8]): 100%

O=C(/C=C/c1ccc([N+](=O)[O-])o1)NCc1ccc2c(c1)OCO2
inhibition at 1000 µg/mL (Trypanosoma cruzi [1]): 52.2%
inhibition (Trypanosoma cruzi [2]): 67.5%
inhibition (Trypanosoma cruzi [3]): 71.4%
inhibition (Trypanosoma cruzi [4]): 100%
inhibition (Trypanosoma cruzi [5]): 100%
inhibition (Trypanosoma cruzi [6]): 100%
inhibition (Trypanosoma cruzi [7]): 100%
inhibition (Trypanosoma cruzi [8]): 100%

O=C(/C=C/c1ccc([N+](=O)[O-])o1)NCc1ccc(Cl)cc1
inhibition at 1000 µg/mL (Trypanosoma cruzi [1]): 39.1%
inhibition (Trypanosoma cruzi [2]): 60%
inhibition (Trypanosoma cruzi [3]): 67.8%
inhibition (Trypanosoma cruzi [4]): 100%
inhibition (Trypanosoma cruzi [5]): 100%
inhibition (Trypanosoma cruzi [6]): 100%
inhibition (Trypanosoma cruzi [8]): 100%

O=C(/C=C/c1ccc([N+](=O)[O-])s1)NCc1ccccc1
inhibition at 1000 µg/mL (Trypanosoma cruzi [1]): 26.1%
inhibition (Trypanosoma cruzi [3]): 25%
inhibition (Trypanosoma cruzi [4]): 30.4%
inhibition (Trypanosoma cruzi [5]): 47.5%
inhibition (Trypanosoma cruzi [6]): 53.6%
inhibition (Trypanosoma cruzi [7]): 55.9%
inhibition (Trypanosoma cruzi [8]): 100%

O=C(/C=C/c1ccco1)NCc1ccccc1
inhibition at 1000 µg/mL (Trypanosoma cruzi [1]): 8.7%
inhibition (Trypanosoma cruzi [2]): 5%
inhibition (Trypanosoma cruzi [3]): 5.36%
inhibition (Trypanosoma cruzi [4]): 21.7%
inhibition (Trypanosoma cruzi [5]): 32.5%
inhibition (Trypanosoma cruzi [6]): 28.6%
inhibition (Trypanosoma cruzi [7]): 19.1%
inhibition (Trypanosoma cruzi [8]): 39.1%

C[S+](C)[O-] [DIMETHYL SULFOXIDE]
inhibition at 1000 µg/mL (Trypanosoma cruzi [1]): 0%
inhibition (Trypanosoma cruzi [2]): 0%
inhibition (Trypanosoma cruzi [3]): 0%
inhibition (Trypanosoma cruzi [4]): 0%
inhibition (Trypanosoma cruzi [5]): 0%
inhibition (Trypanosoma cruzi [6]): 0%
inhibition (Trypanosoma cruzi [7]): 0%
inhibition (Trypanosoma cruzi [8]): 0%

CC1CS(=O)(=O)CCN1/N=C/c1ccc([N+](=O)[O-])o1 (stereo not drawn) [NIFURTIMOX]
inhibition at 1000 µg/mL (Trypanosoma cruzi [1]): 17.4%
inhibition at 1000 µg/mL (Trypanosoma cruzi [2]): 20%
inhibition at 1000 µg/mL (Trypanosoma cruzi [3]): 19.6%
inhibition at 10000 µg/mL (Trypanosoma cruzi [4]): 100%
inhibition at 10000 µg/mL (Trypanosoma cruzi [5]): 100%
inhibition at 10000 µg/mL (Trypanosoma cruzi [6]): 100%
inhibition at 10000 µg/mL (Trypanosoma cruzi [7]): 100%
inhibition at 100000 µg/mL (Trypanosoma cruzi [8]): 100%
